In assay [1] the target is T1, Angiotensin-converting enzyme (Homo sapiens, UniProt P12821). The assay is described as follows: Inhibition of human somatic ACE C-terminal domain.
In a further assay the target is Neprilysin (Homo sapiens, UniProt P08473). The experiment in a line: Inhibition of human somatic NEP. A digest of the protocol: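 Human NEP (0.5 nM) preincubated 45 min with inhibitor, then Mca-Arg-Pro-Pro-Gly-Phe-Ser-Pro-Dpa-OH (5 μM, Km 2 μM) added. Run at 25 °C, pH 6.8 Hepes/NaCl/ZnCl2/Brij-35 buffer. Fluorescence increase read at ex 320/em 405 nm under initial rates. […] Ki obtained.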

Assay [2] concerns the target T2, Endothelin-converting enzyme 1 (Homo sapiens, UniProt P42892).
T2 sequence (P42892 whole entry): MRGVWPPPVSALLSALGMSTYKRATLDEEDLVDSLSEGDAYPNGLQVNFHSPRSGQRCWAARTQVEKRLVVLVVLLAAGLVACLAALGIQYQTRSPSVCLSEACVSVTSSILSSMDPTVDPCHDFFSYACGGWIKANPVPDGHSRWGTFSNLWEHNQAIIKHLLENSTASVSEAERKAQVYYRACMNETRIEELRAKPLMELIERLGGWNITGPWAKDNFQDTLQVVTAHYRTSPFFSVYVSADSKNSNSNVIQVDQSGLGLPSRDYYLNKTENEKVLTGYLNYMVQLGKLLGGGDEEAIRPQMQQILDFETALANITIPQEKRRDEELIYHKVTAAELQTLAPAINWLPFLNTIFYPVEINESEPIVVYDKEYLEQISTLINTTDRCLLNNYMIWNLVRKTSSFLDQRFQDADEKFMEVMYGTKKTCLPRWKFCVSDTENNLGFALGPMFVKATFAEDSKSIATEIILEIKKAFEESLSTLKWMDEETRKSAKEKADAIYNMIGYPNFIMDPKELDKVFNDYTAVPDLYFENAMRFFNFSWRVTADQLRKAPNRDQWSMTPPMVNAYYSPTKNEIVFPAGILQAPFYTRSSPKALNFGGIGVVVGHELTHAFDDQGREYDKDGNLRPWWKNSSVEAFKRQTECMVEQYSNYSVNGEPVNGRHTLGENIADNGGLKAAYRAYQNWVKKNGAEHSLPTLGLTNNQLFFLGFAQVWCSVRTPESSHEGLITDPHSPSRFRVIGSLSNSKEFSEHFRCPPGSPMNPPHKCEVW
The assay is described as follows: Inhibition of human somatic ECE1.

In a further assay the target is Collagenase 3 (Homo sapiens, UniProt P45452). The assay is described as follows: Inhibition of human MMP13.
Assay [3] concerns the target T1, Angiotensin-converting enzyme. The experiment in a line: Inhibition of human somatic ACE in presence of 1:50 diluted SHR rat plasma. Summed up:
(§1)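 ACE (1 nM final) and inhibitor at various concentrations incubated 45 min in this plasma. Reaction started with Mca-Ala-Ser-Asp-Lys-Dpa-OH (15 μM). Fluorescence monitored. Apparent Ki derived.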

Assay [4] shares this target. The assay is described as follows: Inhibition of human somatic ACE in presence of 1:100 diluted SHR rat plasma. The format is cell-free. A digest of the protocol: as §1
Assay [5] shares this target. The experiment in a line: Inhibition of human somatic ACE in presence of 1:100 diluted SHR rat plasma complemented with 5 uM serum albumin. The format is cell-free. A digest of the protocol: as §1
For assay [6] the target is unchanged. The assay is described as follows: Inhibition of human somatic ACE in presence of buffer.
Assay [7] deals with Rattus norvegicus. The experiment in a line: Antihypertensive activity in spontaneously hypertensive rat assessed as mean arterial pressure at 10 mg/kg, iv. The format is functional, Artery. A digest of the protocol:
(§2)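 Male SHR rats (250 g, 12 weeks old) anesthetized with Nesdonal (50 mg/kg ip), tracheotomized, body temperature kept at 37 °C. MAP recorded by femoral artery transducer. Inhibitor or vehicle ([…]) given as iv bolus through venous catheter after 20 min stabilization. MAP followed for 60 min, n = 6/dose.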

Assay [8] relates to Rattus norvegicus. The experiment in a line: Antihypertensive activity in spontaneously hypertensive rat assessed as mean arterial pressure at 3 mg/kg, iv. The format is functional, Artery. A digest of the protocol:
as §2

For assay [9], the target named is T1, Angiotensin-converting enzyme. The experiment in a line: Inhibition of human somatic ACE N-terminal domain. A digest of the protocol:
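Human somatic ACE (0.5 nM) preincubated 45 min with inhibitor, then Mca-Ala-Ser-Asp-Lys-Dpa-OH substrate (8 μM) added. Continuous fluorescence read at ex 320/em 405 nm under initial-rate conditions. […] Ki calculated per domain.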

Assay [10] concerns Rattus norvegicus. The experiment in a line: Antihypertensive activity in spontaneously hypertensive rat assessed as mean arterial pressure at 30 mg/kg, iv. The format is functional, Artery. Summed up:
as §2

Turning to `O=C(N[C@@H](Cc1ccccc1)P(=O)(O)CC(CC1CC(c2ccc(-c3ccccc3)cc2)=NO1)C(=O)N[C@@H](Cc1c[nH]c2ccccc12)C(=O)O)OCc1ccccc1` (some centres undefined), the Ki (as a rule, a measure of affinity in units of concentration, obtained from inhibition or displacement) in assay [1] is 25 nM; at Neprilysin it was over 10000 nM; in assay [2], over 10000 nM.
As to `O=C(N[C@@H](Cc1ccccc1)P(=O)(O)CC(Cc1ccccc1)C(=O)N[C@@H](Cc1c[nH]c2ccccc12)C(=O)O)OCc1ccccc1` (some centres undefined), the Ki turned out to be 1.4 nM on Neprilysin and 1.2 nM in assay [2].
For `O=C(N[C@@H](Cc1ccccc1)P(=O)(O)CC(Cc1cc(-c2ccccc2)no1)C(=O)N[C@@H](Cc1ccccc1)C(=O)O)OCc1ccccc1` (single isomer, unassigned), the Ki in assay [1] was 3.8 nM; on Neprilysin, over 10000 nM; in assay [2], 7.7 nM; on Collagenase 3, over 10000 nM; in assay [3] it was 340 nM; in [4], 32 nM. The Ki in assay [5] was 110 nM; in [6], 3.8 nM.
In the case of `O=C(N[C@H]1CCS[C@H]2CCC[C@@H](C(=O)O)N2C1=O)[C@@H](S)Cc1ccccc1` [OMAPATRILAT], the Ki in assay [1] was 6 nM; at Neprilysin it was 9 nM.
On to `C[C@H](NC(=O)C(CC1CC(c2ccccc2)=NO1)CP(=O)(O)[C@H](Cc1ccccc1)NC(=O)OCc1ccccc1)C(=O)O` (some centres undefined), for which the Ki turned out to be 5 nM in assay [1], 85 nM at Neprilysin and 2100 nM in [2].
`O=C(N[C@@H](Cc1ccccc1)P(=O)(O)C[C@@H](Cc1cc(-c2ccccc2)no1)C(=O)N[C@@H](Cc1ccc(O)cc1)C(=O)O)OCc1ccccc1` returned a Ki at Collagenase 3 of 24 nM.
As for `O=C(N[C@@H](Cc1ccccc1)P(=O)(O)C[C@H](Cc1cc(-c2ccccc2)no1)C(=O)N[C@@H](Cc1ccc(O)cc1)C(=O)O)OCc1ccccc1`, the Ki is 6700 nM at Neprilysin; 14 nM in [2]; 4000 nM at Collagenase 3; […] in [3]; […] in assay [4]; […] in assay [5]. The Activity was determined as 132 mmHg in the assay on Rattus norvegicus [7] and 147 mmHg in the assay with Rattus norvegicus [8].
In the case of `CS(=O)(=O)N[C@@H](CCCCN)C(=O)N[C@@H](Cc1ccccc1)P(=O)(O)CC1(C(=O)N[C@@H](Cc2c[nH]c3ccccc23)C(=O)O)CCCC1`, the IC50 (in general, the concentration that inhibits the measured activity by half) came out at 2.5 nM in [1] and 90 nM at Neprilysin.
In turn, `O=C(O)[C@H](Cc1ccc2c(c1)oc1ccccc12)NCP(=O)(O)O` came in with an IC50 against Neprilysin of 2300 nM.
`O=C(N[C@@H](Cc1ccccc1)P(=O)(O)C[C@@H](Cc1cc(-c2ccccc2)no1)C(=O)N[C@@H](Cc1c[nH]c2ccccc12)C(=O)O)OCc1ccccc1`: the Ki was found to be 1.4 nM in assay [1], 130 nM on Neprilysin, 26 nM in [2] and 19 nM on Collagenase 3.
For the compound `O=C(N[C@@H](Cc1ccccc1)P(=O)(O)C1CCC[C@H]1C(=O)N[C@@H](Cc1c[nH]c2ccccc12)C(=O)O)OCc1ccccc1` (single isomer, unassigned), the Ki is 3 nM in assay [1], over 50000 nM on Neprilysin, over 50000 nM in assay [2] and 2500 nM in [9].
Take `O=C(N[C@@H](Cc1ccccc1)P(=O)(O)CC(Cc1ccc(-c2ccccc2)cc1)C(=O)N[C@@H](Cc1c[nH]c2ccccc12)C(=O)O)OCc1ccccc1` (some centres undefined): the Ki in [1] is 12 nM; on Neprilysin it was 52 nM; in assay [2], over 10000 nM.
Take `O=C(N[C@@H](Cc1ccccc1)P(=O)(O)C[C@H](Cc1cc(-c2ccccc2)no1)C(=O)N[C@@H](Cc1c[nH]c2ccccc12)C(=O)O)OCc1ccccc1`: the Ki in assay [1] amounted to 36 nM; at Neprilysin, 1850 nM; in assay [2] it was 8 nM; at Collagenase 3, 1200 nM; in [3], 1520 nM; in assay [4], 500 nM. The values for the Ki in assay [5] and in assay [6] were 1510 nM and 36 nM, respectively. Further, the Activity was 148 mmHg with Rattus norvegicus [7] and 96 mmHg in the assay on Rattus norvegicus [10].
As to `O=C(N[C@@H](Cc1ccccc1)P(=O)(O)CC(CC1CC(c2ccccc2)=NO1)C(=O)N[C@@H](Cc1c[nH]c2ccccc12)C(=O)O)OCc1ccccc1` (some centres undefined), the Ki in [1] is 13 nM; on Neprilysin, 2500 nM; in [2], 910 nM.
As for `O=C(N[C@@H](Cc1ccccc1)P(=O)(O)CC(CC1CC(c2ccc(C(F)(F)F)cc2)=NO1)C(=O)N[C@@H](Cc1c[nH]c2ccccc12)C(=O)O)OCc1ccccc1` (some centres undefined), the Ki is 20 nM in assay [1], over 5000 nM on Neprilysin and over 5000 nM in [2].
In the case of `O=C(N[C@@H](Cc1ccccc1)P(=O)(O)CC(Cc1cc(-c2ccccc2)no1)C(=O)N[C@@H](Cc1c[nH]c2ccccc12)C(=O)O)OCc1ccccc1` (some centres undefined), the Ki came out at 16 nM in assay [1], 260 nM at Neprilysin and 14 nM in assay [2].
Take `O=C(N[C@@H](Cc1ccccc1)P(=O)(O)C[C@@H](Cc1cc(-c2ccccc2)no1)C(=O)N[C@@H](Cc1ccccc1)C(=O)O)OCc1ccccc1`: the Ki is 0.4 nM in assay [1], 68 nM on Neprilysin, 240 nM in assay [2] and 30 nM at Collagenase 3.

The values above are taken from ChEMBL document CHEMBL1156752, “Phosphinic tripeptides as dual angiotensin-converting enzyme C-domain and endothelin-converting enzyme-1 inhibitors” (J Med Chem, 2010).
